What was measured:
[1] = Penetration ratio, ratio of AUC (0 to 24 hrs) for human colon wall tissue to AUC (0 to 24 hrs) for human serum at 75th AUC percentile curve; assay type: ADME
Summary of the method: (§1)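 Penetration was expressed as steady-state tissue (colon wall or ELF) AUC0-24 divided by serum AUC0-24. AUCs came from the population model, by direct simulation with the mean parameter vector and by Monte Carlo simulation using the parameter distribution.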

[2] = AUC (0 to 24 hrs) in human colon wall tissue at 5th AUC percentile curve; assay type: ADME, tissue-based; set-up: time < 24 hr
Summary of the method: (§2)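 Study 2: a single 100-mg i.v. dose was infused over about 30 min. Colon wall was collected about 4, 8, 12 or 24 h after the infusion started. Tissue (0.20-g aliquot) was homogenized with deuterated internal standard in acetonitrile, then assayed by LC-MS/MS. Data were comodeled with serum from all five studies in BigNPAG. Monte Carlo simulation gave steady-state AUC0-24 percentiles.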

[3] = Penetration ratio, ratio of AUC (0 to 24 hrs) for human colon wall tissue to AUC (0 to 24 hrs) for human serum at 5th AUC percentile curve; assay type: ADME; summary of the method: as §1
[4] = Penetration ratio, ratio of AUC (0 to 24 hrs) for human colon wall tissue to AUC (0 to 24 hrs) for human serum at 25th AUC percentile curve; assay type: ADME; summary of the method: as §1
[5] = Volume of distribution in human lung; assay type: ADME, organism-based
Summary of the method: (§3)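 Serum, ELF and colon wall concentrations were fitted simultaneously in BigNPAG. One specific-volume term estimated all tissue compartment volumes. Individual Bayesian estimates were obtained with the population-of-one utility.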

[6] = Penetration ratio, ratio of AUC (0 to 24 hrs) for human epithelial lining fluid to AUC (0 to 24 hrs) for human serum at 5th AUC percentile curve; assay type: ADME, tissue-based; summary of the method: as §1
[7] = AUC (0 to 24 hrs) in human epithelial lining fluid at 75th AUC percentile curve; assay type: ADME, tissue-based; set-up: time < 24 hr
Summary of the method: (§4)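 Study 1: 100-mg i.v. loading dose, then 50 mg i.v. every 12 h through day 4 (seven 30-min infusions). Drug was measured in BAL fluid by LC-MS/MS. ELF concentration was derived by urea dilution, using BAL and serum urea drawn at bronchoscopy. Values were comodeled with serum data in a population model, and Monte Carlo simulation gave steady-state AUC0-24 percentiles.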

[8] = Penetration ratio, ratio of AUC (0 to 24 hrs) for human epithelial lining fluid to AUC (0 to 24 hrs) for human serum at 75th AUC percentile curve; assay type: ADME, tissue-based; summary of the method: as §1
[9] = Volume of distribution in human serum; assay type: ADME, organism-based; summary of the method: as §3
[10] = Protein binding in human serum; assay type: ADME, cell-free; conditions: read-out: PB (converted)
[11] = AUC (0 to 24 hrs) in human colon wall tissue at 95th AUC percentile curve; assay type: ADME, tissue-based; set-up: time < 24 hr; summary of the method: as §2
[12] = AUC (0 to 24 hrs) in human serum at 5th AUC percentile curve; assay type: ADME, cell-free; set-up: time < 24 hr
Summary of the method: (§5)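 Serum came from five studies. Study 1: serial samples over 24 h after the last of seven i.v. doses. Study 2: samples after a single 100-mg infusion. Studies 3-5: patients on 100 mg then 50 mg q12h for 5-14 days, sampled predose, at end of infusion, and at 3 and 6 h. Assay was LC-MS/MS. Population modeling plus Monte Carlo simulation gave steady-state AUC0-24 percentiles.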

[13] = Volume of distribution in human colon wall tissue; assay type: ADME, organism-based; summary of the method: as §3
[14] = AUC (0 to 24 hrs) in human serum at 75th AUC percentile curve; assay type: ADME, cell-free; set-up: time < 24 hr; summary of the method: as §5
[15] = AUC (0 to 24 hrs) in human epithelial lining fluid at 50th AUC percentile curve; assay type: ADME, tissue-based; set-up: time < 24 hr; summary of the method: as §4
[16] = Penetration ratio, ratio of AUC (0 to 24 hrs) for human epithelial lining fluid to AUC (0 to 24 hrs) for human serum at 50th AUC percentile curve; assay type: ADME, tissue-based; summary of the method: as §1
[17] = AUC (0 to 24 hrs) in human epithelial lining fluid at 95th AUC percentile curve; assay type: ADME, tissue-based; set-up: time < 24 hr; summary of the method: as §4
[18] = Clearance in human serum; assay type: ADME, organism-based; summary of the method: as §3
[19] = AUC (0 to 24 hrs) in human colon wall tissue at 25th AUC percentile curve; assay type: ADME, tissue-based; set-up: time < 24 hr; summary of the method: as §2
[20] = Penetration ratio, ratio of AUC (0 to 24 hrs) for human epithelial lining fluid to AUC (0 to 24 hrs) for human serum at 95th AUC percentile curve; assay type: ADME, tissue-based; summary of the method: as §1
[21] = Penetration ratio, ratio of AUC (0 to 24 hrs) for human colon wall tissue to AUC (0 to 24 hrs) for human serum at 50th AUC percentile curve; assay type: ADME; summary of the method: as §1
[22] = AUC (0 to 24 hrs) in human serum at 95th AUC percentile curve; assay type: ADME, cell-free; set-up: time < 24 hr; summary of the method: as §5
[23] = Penetration ratio, ratio of AUC (0 to 24 hrs) for human epithelial lining fluid to AUC (0 to 24 hrs) for human serum at 25th AUC percentile curve; assay type: ADME, tissue-based; summary of the method: as §1
[24] = AUC (0 to 24 hrs) in human epithelial lining fluid at 5th AUC percentile curve; assay type: ADME, tissue-based; set-up: time < 24 hr; summary of the method: as §4
[25] = Penetration ratio, ratio of AUC (0 to 24 hrs) for human colon wall tissue to AUC (0 to 24 hrs) for human serum at 95th AUC percentile curve; assay type: ADME; summary of the method: as §1
[26] = AUC (0 to 24 hrs) in human colon wall tissue at 50th AUC percentile curve; assay type: ADME, tissue-based; set-up: time < 24 hr; summary of the method: as §2
[27] = AUC (0 to 24 hrs) in human epithelial lining fluid at 25th AUC percentile curve; assay type: ADME, tissue-based; set-up: time < 24 hr; summary of the method: as §4
[28] = AUC (0 to 24 hrs) in human serum at 25th AUC percentile curve; assay type: ADME, cell-free; set-up: time < 24 hr; summary of the method: as §5
[29] = AUC (0 to 24 hrs) in human serum at 50th AUC percentile curve; assay type: ADME, cell-free; set-up: time < 24 hr; summary of the method: as §5
[30] = AUC (0 to 24 hrs) in human colon wall tissue at 75th AUC percentile curve; assay type: ADME, tissue-based; set-up: time < 24 hr; summary of the method: as §2

- Kp [1]: 3.91
- AUC(0-t) at 24 h [2]: 1.65 µg·h/mL
- Kp [3]: 0.16
- Kp [4]: 0.683
- Vd [5]: 35.2 L
- Kp [6]: 0.561
- AUC(0-t) at 24 h [7]: 22.3 µg·h/mL
- Kp [8]: 2.45
- Vd [9]: 30.9 L
- fraction unbound [10]: 0.29
- AUC(0-t) at 24 h [11]: 3370 µg·h/mL
- AUC(0-t) at 24 h [12]: 4.84 µg·h/mL
- Vd [13]: 50.5 L
- AUC(0-t) at 24 h [14]: 8.72 µg·h/mL
- AUC(0-t) at 24 h [15]: 9.03 µg·h/mL
- Kp [16]: 1.15
- AUC(0-t) at 24 h [17]: 32.4 µg·h/mL
- clearance [18]: 243 mL/min
- AUC(0-t) at 24 h [19]: 6.44 µg·h/mL
- Kp [20]: 5.23
- Kp [21]: 1.73
- AUC(0-t) at 24 h [22]: 18.5 µg·h/mL
- Kp [23]: 0.823
- AUC(0-t) at 24 h [24]: 4.3 µg·h/mL
- Kp [25]: 199
- AUC(0-t) at 24 h [26]: 15.6 µg·h/mL
- AUC(0-t) at 24 h [27]: 5.19 µg·h/mL
- AUC(0-t) at 24 h [28]: 5.09 µg·h/mL
- AUC(0-t) at 24 h [29]: 6.16 µg·h/mL
- AUC(0-t) at 24 h [30]: 30.4 µg·h/mL
Structure (SMILES): CN(C)c1cc(NC(=O)CNC(C)(C)C)c(O)c2c1C[C@H]1C[C@H]3[C@H](N(C)C)C(O)=C(C(N)=O)C(=O)[C@@]3(O)C(O)=C1C2=O [TIGECYCLINE]

Source: ChEMBL document CHEMBL1137663, “Evaluation of tigecycline penetration into colon wall tissue and epithelial lining fluid using a population pharmacokinetic model and Monte Carlo simulation” (Antimicrob Agents Chemother, 2007)
